# According to ChEMBL document CHEMBL2331096, “Montmorillonite K-10 catalyzed green synthesis of 2,6-unsubstituted dihydropyridines as potential inhibitors of PDE4” (Eur J Med Chem, 2013):
# Target: T1, 3',5'-cyclic-AMP phosphodiesterase 4B (Homo sapiens, UniProt Q07343)
# Assay: Inhibition of recombinant His-tagged PDE4B (unknown origin) expressed in Sf9 cells using cAMP as substrate incubated for 15 mins prior to substrate addition measured after 1 hr by luminescence-based assay
# Outline: (§1)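 His-tagged PDE4B made in baculovirus-infected Sf9 cells (lysed 48 h post-infection) and purified on Ni-NTA with imidazole elution. Enzyme (10 ng) pre-incubated 15 min with compound or DMSO vehicle, then 1 h with cAMP substrate; reaction stopped, detection reagent added for 10 min in dark, luminescence (RLU) read. Percent inhibition calculated from RLU relative to vehicle control.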
# T1 sequence (Q07343 whole entry): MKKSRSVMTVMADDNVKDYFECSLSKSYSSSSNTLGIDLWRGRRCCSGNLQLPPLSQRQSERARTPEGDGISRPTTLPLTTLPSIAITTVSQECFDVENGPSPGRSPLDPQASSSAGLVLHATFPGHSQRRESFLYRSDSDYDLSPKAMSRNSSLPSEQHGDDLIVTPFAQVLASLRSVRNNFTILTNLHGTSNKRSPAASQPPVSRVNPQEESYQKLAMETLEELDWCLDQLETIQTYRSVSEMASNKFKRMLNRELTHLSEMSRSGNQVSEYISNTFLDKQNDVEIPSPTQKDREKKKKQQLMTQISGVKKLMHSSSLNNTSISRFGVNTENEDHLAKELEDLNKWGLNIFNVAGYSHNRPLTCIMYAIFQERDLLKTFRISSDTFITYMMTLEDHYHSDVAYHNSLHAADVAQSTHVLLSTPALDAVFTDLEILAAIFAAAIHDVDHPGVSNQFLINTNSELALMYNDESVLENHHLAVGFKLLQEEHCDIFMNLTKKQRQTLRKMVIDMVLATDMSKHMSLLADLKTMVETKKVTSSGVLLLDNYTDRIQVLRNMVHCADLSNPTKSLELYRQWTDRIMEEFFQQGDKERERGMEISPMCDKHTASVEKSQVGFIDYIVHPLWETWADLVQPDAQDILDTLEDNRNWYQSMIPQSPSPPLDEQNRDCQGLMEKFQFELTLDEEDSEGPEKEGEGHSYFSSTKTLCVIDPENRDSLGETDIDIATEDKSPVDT
Structure (SMILES),IC50,inhibition
CCOC(=O)C1=CN(c2ccccc2OC)C=C(C(=O)OCC)C1c1ccc(Br)cc1,> 5 µM,Dose-dependent effect

# Target: T1, 3',5'-cyclic-AMP phosphodiesterase 4B
# Assay: Inhibition of recombinant His-tagged PDE4B (unknown origin) expressed in Sf9 cells using cAMP as substrate at 30 uM incubated for 15 mins prior to substrate addition measured after 1 hr by luminescence-based assay
# Outline: as §1
row,inhibition,Structure (SMILES)
1,37.3%,CCOC(=O)C1=CN(c2ccccc2OC)C=C(C(=O)OCC)C1c1cccc(Br)c1
2,35.1%,CCOC(=O)C1=CN(c2ccc(OC)cc2)C=C(C(=O)OCC)C1c1ccc(Br)cc1
3,59.2%,CCOC(=O)C1=CN(c2ccccc2OC)C=C(C(=O)OCC)C1c1ccc(OC)cc1
4,33.4%,CCOC(=O)C1=CN(c2ccccc2OC)C=C(C(=O)OCC)C1c1ccc(F)cc1
5,29.9%,CCOC(=O)C1=CN(c2ccccc2OC)C=C(C(=O)OCC)C1c1ccccc1
6,78.4%,CCOC(=O)C1=CN(c2ccccc2OC)C=C(C(=O)OCC)C1c1ccc(Br)cc1

# Continued, compound first:
row,Structure (SMILES),inhibition
1,CCOC(=O)C1=CN(c2ccccc2OC)C=C(C(=O)OCC)C1c1cccc(Cl)c1,30.4%
2,CCOC(=O)C1=CN(c2ccc(OC)cc2OC)C=C(C(=O)OCC)C1c1ccc(F)c(F)c1,69.2%
3,CCOC(=O)C1=CN(c2ccc(OC)cc2)C=C(C(=O)OCC)C1c1cccc(Br)c1,42%
4,CCOC(=O)C1=CN(c2ccc(OC)cc2)C=C(C(=O)OCC)C1c1ccccc1,39.3%
5,CCOC(=O)C1=CN(c2cccc(Cl)c2)C=C(C(=O)OCC)C1c1ccc(F)cc1,44.2%
6,CCOC(=O)C1=CN(c2ccc(OC)cc2)C=C(C(=O)OCC)C1c1ccc(F)c(F)c1,78.7%
7,CCOC(=O)C1=CN(c2ccc(OC)cc2)C=C(C(=O)OCC)C1c1ccc(F)cc1,40.2%
8,CCOC(=O)C1=CN(c2ccccc2OC)C=C(C(=O)OCC)C1c1ccc(F)c(F)c1,46%
